One compound from ChEMBL document CHEMBL3992510, “Urea Derivatives of 2-Aryl-benzothiazol-5-amines: A New Class of Potential Drugs for Human African Trypanosomiasis” (J Med Chem, 2017) can be followed below.

The nature of series [1]: Drug level in mouse brain at 50 mg/kg, po administered as single dose via gavage measured at 24 hrs post dose by liquid chromatography/tandem mass spectrometric analysis. To be noted: read-out: Drug uptake. Type of series: ADME, organism-based. In short, it runs like this: (§1)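 Single 50 mg/kg oral dose in DMSO (5%), Tween 80 (7%), EtOH (3%) in 0.9% saline; groups of three mice killed at 1, 4, 8 and 24 h. Plasma separated by brief centrifugation; brain homogenised in acetonitrile; both assayed by LC-MS/MS, brain values corrected for 3% v/w blood content. Mean ± SEM of 3 mice; plasma LLQ 0.010 μM.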

A short description of series [2]: Drug level in mouse brain at 50 mg/kg, po administered as single dose via gavage measured at 4 hrs post dose by liquid chromatography/tandem mass spectrometric analysis. The class given is ADME, organism-based. The note with it: read-out: Drug uptake. In short, it runs like this:
as §1

The subject of another series is Plasma. In words: Drug level in Swiss-Webster mouse plasma infected with Trypanosoma brucei rhodesiense STIB900 at 50 mg/kg, po bid administered via gavage for 4 days starting from 2 days post infection measured on day 3 prior to dose 7. The class given is ADME, organism-based. To be noted: in vivo. Summed up: (§2)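 Female Swiss-Webster mice (ND4 outbred, 6−8 weeks), groups of five, infected day 0 with 1 × 10^4 T. b. rhodesiense STIB900; 50 mg/kg oral gavage every 12 h days 2−5 (eight doses) in 200 μL DMSO 5%, Tween 80 7%, EtOH 3% in 0.9% saline. Tail blood from 3 mice before dose 7, then 1 and 6 h post-dose, spotted on cards, LC-MS/MS.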

A short description of series [3]: Selectivity index, ratio of EC50 for human CRL8155 cells to EC50 for Trypanosoma brucei brucei BF427. Type of series: toxicity. To be noted: read-out: Ratio EC50.
A short description of series [4]: Drug level in mouse plasma at 50 mg/kg, po administered as single dose via gavage measured at 8 hrs post dose by liquid chromatography/tandem mass spectrometric analysis. Type of series: ADME, organism-based. In short, it runs like this: as §1
Series [5] can be described thus: AUC (0 to infinity) in mouse plasma at 50 mg/kg, po administered as single dose via gavage by liquid chromatography/tandem mass spectrometric analysis. The class given is ADME, organism-based. More on the design: dose 50 mg/kg, time infinity, route oral. Summed up: (§3)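 Time course after a single 50 mg/kg oral dose in 5% DMSO/7% Tween 80/3% EtOH in 0.9% saline. Mice are sacrificed in groups of three at 1, 4, 8 and 24 h. Plasma is separated by centrifugation and brain homogenized in acetonitrile, both measured by LC-MS/MS. Brain values are corrected for 3% v/w blood. Lower limit of quantitation 0.010 μM. Values are means ± SEM.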

The nature of series [6]: Drug level in mouse brain at 5 mg/kg, ip administered as single dose measured at 1 hr post dose by liquid chromatography/tandem mass spectrometric analysis. Type of series: ADME, organism-based. To be noted: read-out: Drug uptake. Summed up:
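Single ip dose of 5 mg/kg in 5% DMSO/7% Tween 80/3% EtOH in 0.9% saline, three mice per compound (six for one compound). At 1 h, plasma is separated by centrifugation and brain homogenized in acetonitrile. Both are quantified by LC-MS/MS, with brain corrected for 3% v/w blood. Brain/plasma ratio is reported as mean ± SEM.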

Series [7] is described as follows: Drug level in Swiss-Webster mouse plasma infected with Trypanosoma brucei rhodesiense STIB900 at 50 mg/kg, po bid administered via gavage for 4 days starting from 2 days post infection measured at 6 hrs post last dose. Type of series: ADME, organism-based. Summed up: as §2
A short description of series [8]: Drug level in Swiss-Webster mouse plasma infected with Trypanosoma brucei brucei TREU667 at 50 mg/kg, po bid administered via gavage for 10 days starting from 21 days post infection measured at 6 hrs post last dose. Type of series: ADME, organism-based.
Series [9] can be described thus: Cytotoxicity against human CRL8155 cells assessed as growth inhibition after 48 hrs by Alamar blue assay. Type of series: cell-based. To be noted: Homo sapiens, CRL8155, 48 h. Summed up:
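CRL-8155 lymphoblasts or HepG2 hepatocellular carcinoma cells are exposed 48 h to serial compound dilutions in quadruplicate. Growth is read with Alamar Blue, and 50% and 90% inhibitory concentrations come from nonlinear regression. Quinacrine is the control.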

Series [10] in a line: Drug level in Swiss-Webster mouse plasma infected with Trypanosoma brucei rhodesiense STIB900 at 50 mg/kg, po bid administered via gavage for 4 days starting from 2 days post infection measured at 1 hr post last dose. Type of series: ADME, organism-based. Summed up:
as §2

Series [11] in a line: AUC (0 to infinity) in mouse at 50 mg/kg, po administered as single dose via gavage as 0.5% methylcellulose cP400/0.5% Tween 80 formulation by liquid chromatography/tandem mass spectrometric analysis. The note with it: in vivo. More on the design: dose 50 mg/kg, route oral, time infinity. The class given is ADME, organism-based. In short, it runs like this:
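Single oral gavage dose of 50 mg/kg to groups of three mice, vehicle as in the line. Tail blood of 40 μL is taken into heparinized capillaries at time points out to as much as 32 h. It is spotted on dried-blood cards and quantified by LC-MS/MS. Values are means ± SEM of three mice.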

A short description of series [12]: AUC (0 to infinity) in mouse brain at 50 mg/kg, po administered as single dose via gavage by liquid chromatography/tandem mass spectrometric analysis. The class given is ADME, organism-based. Set-up: dose 50 mg/kg, time infinity, route oral. In short, it runs like this:
as §3

As for `O=C(Nc1ccc2sc(-c3ccc(F)c(F)c3)nc2c1)N1CC[C@H](F)C1`, the concentration at 24 h in series [1] is 0.28 µM. The concentration at 4 h in series [2] came out at 45.2 µM. This compound also gave a concentration in the series on Plasma of 9.1 µM. Besides, the selectivity ratio in series [3] was greater than 1440. In series [4], this compound showed a concentration at 8 h of 8.97 µM. Besides, the AUC(0-inf) in [5] was 180 µM·h; in [11], 106 µM·h; in [12], 719 µM·h. The concentration at 1 h in [6] is 9.07 µM; in [10], 18.6 µM. For the same compound, the concentration at 6 h in series [7] was 15 µM; in [8], 26.7 µM. For the same compound, the EC50 in [9] is greater than 50 µM.
